Experimental data taken from ChEMBL document CHEMBL4406918, “Inhibitory Effects of Multivalent Polypeptides on the Proliferation and Metastasis of Breast Cancer Cells” (ACS Med Chem Lett, 2019).
Calls of active or inactive are those of the source. The rule behind the calls is not given here.

What was measured:
[1] = Toxicity in BALB/c mouse xenografted with mouse 4T1 cells assessed as change in serum creatinine level at 10 mg/kg administered intratumorally and measured after 24 days; type: organism-based; settings: in vivo, other, 576 h
Erythrocyte = assay: Hemolytic activity in BALB/c mouse RBC at 3.2 mM incubated for 2 hrs by UV-Vis spectrophotometric analysis; type: ADME, cell-based; settings: 3200 µM
How it was run: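 Hemolysis assay on red blood cells with dendrimers up to 3.2 mM. Result is expressed as hemolysis rate, with under 5% taken as acceptable.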

4T1 [2] = assay: Induction of cell cycle arrest in mouse 4T1 cells assessed as accumulation at G0/G1 phase at 0.4 mM incubated for 24 hrs by PI staining based flow cytometric analysis (reference value: 37.78%); type: functional
4T1 [3] = assay: Induction of apoptosis in mouse 4T1 cells assessed as early apoptotic cells at 0.4 mM incubated for 24 hrs by Annexin V-FITC/PI based FACS analysis (reference value: 0.76%); type: functional
4T1 [4] = assay: Antitumour activity against mouse 4T1 cells xenografted in BALB/c mouse assessed as increase in number of TUNEL positive cells at 10 mg/kg administered intratumorally and measured after 24 days by H and E staining based inverted optical microscopic method; type: functional, organism-based
How it was run: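 BALB/c mice bearing subcutaneous 4T1 tumours received 6 doses at 10 mg/kg body weight, matched for YSL monomer molar amount, with saline as control. Tumour sections were stained for H&E, CD31, Ki-67 and TUNEL. n = 5.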

[5] = Toxicity in BALB/c mouse xenografted with mouse 4T1 cells assessed as induction of morphological lesions in liver at 10 mg/kg administered intratumorally and measured after 24 days by H and E staining based inverted optical microscopic method; type: organism-based; settings: in vivo, other, 576 h
[6] = Toxicity in BALB/c mouse xenografted with mouse 4T1 cells assessed as induction of morphological lesions in heart at 10 mg/kg administered intratumorally and measured after 24 days by H and E staining based inverted optical microscopic method; type: organism-based; settings: in vivo, other, 576 h
[7] = Toxicity in BALB/c mouse xenografted with mouse 4T1 cells assessed as induction of morphological lesions in spleen at 10 mg/kg administered intratumorally and measured after 24 days by H and E staining based inverted optical microscopic method; type: organism-based; settings: in vivo, other, 576 h
[8] = target: Matrix metalloproteinase-9 (Mus musculus) (UniProt P41245); assay: Residual MMP9 activity in mouse 4T1 cells at 0.2 mM incubated for 24 hrs by coomassie brilliant blue staining based gelatin zymography assay relative to control
Matrix metalloproteinase-9 (Mus musculus), sequence (P41245 whole entry): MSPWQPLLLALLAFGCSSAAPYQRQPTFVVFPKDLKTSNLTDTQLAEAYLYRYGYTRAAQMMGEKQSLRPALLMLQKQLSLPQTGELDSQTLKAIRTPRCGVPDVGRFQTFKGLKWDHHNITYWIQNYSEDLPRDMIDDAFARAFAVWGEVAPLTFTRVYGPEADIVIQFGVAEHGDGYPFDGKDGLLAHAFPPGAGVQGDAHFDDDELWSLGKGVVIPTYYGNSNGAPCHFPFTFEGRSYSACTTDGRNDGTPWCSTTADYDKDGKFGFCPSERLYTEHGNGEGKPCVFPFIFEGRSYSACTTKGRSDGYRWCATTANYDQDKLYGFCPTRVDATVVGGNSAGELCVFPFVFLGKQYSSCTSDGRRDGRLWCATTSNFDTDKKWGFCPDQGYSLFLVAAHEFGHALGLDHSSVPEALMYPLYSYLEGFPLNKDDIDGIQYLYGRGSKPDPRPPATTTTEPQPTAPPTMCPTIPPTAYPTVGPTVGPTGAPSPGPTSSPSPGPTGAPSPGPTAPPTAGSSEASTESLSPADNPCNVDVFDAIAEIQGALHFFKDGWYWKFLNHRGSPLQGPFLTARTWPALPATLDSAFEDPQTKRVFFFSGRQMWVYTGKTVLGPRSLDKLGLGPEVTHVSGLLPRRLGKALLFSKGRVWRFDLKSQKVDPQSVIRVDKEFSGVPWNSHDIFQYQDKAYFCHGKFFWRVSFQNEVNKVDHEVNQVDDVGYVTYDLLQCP

COC(=O)[C@H](CCCCNC(=O)[C@H](CCCCNC(=O)[C@H](CCCCNC(=O)[C@H](CC(C)C)NC(=O)[C@H](CO)NC(=O)[C@@H](N)Cc1ccc(O)cc1)NC(=O)[C@H](CC(C)C)NC(=O)[C@H](CO)NC(=O)[C@@H](N)Cc1ccc(O)cc1)NC(=O)[C@H](CCCCNC(=O)[C@H](CC(C)C)NC(=O)[C@H](CO)NC(=O)[C@@H](N)Cc1ccc(O)cc1)NC(=O)[C@H](CC(C)C)NC(=O)[C@H](CO)NC(=O)[C@@H](N)Cc1ccc(O)cc1)NC(=O)[C@H](CCCCNC(=O)[C@H](CCCCNC(=O)[C@H](CC(C)C)NC(=O)[C@H](CO)NC(=O)[C@@H](N)Cc1ccc(O)cc1)NC(=O)[C@H](CC(C)C)NC(=O)[C@H](CO)NC(=O)[C@@H](N)Cc1ccc(O)cc1)NC(=O)[C@H](CCCCNC(=O)[C@H](CC(C)C)NC(=O)[C@H](CO)NC(=O)[C@@H](N)Cc1ccc(O)cc1)NC(=O)[C@H](CC(C)C)NC(=O)[C@H](CO)NC(=O)[C@@H](N)Cc1ccc(O)cc1
Activity [1]: Non-Toxic
Activity (Erythrocyte): Non-Toxic
Activity (4T1 [2]): 44.44%
Activity (4T1 [3]): 3.95%
Activity (4T1 [4]): Active
Activity [5]: Non-Toxic
Activity [6]: Non-Toxic
Activity [7]: Non-Toxic
residual activity [8]: 34%
